From ChEMBL document CHEMBL1135691, “Synthesis of novel N-1 (allyloxymethyl) analogues of 6-benzyl-1-(ethoxymethyl)-5-isopropyluracil (MKC-442, emivirine) with improved activity against HIV-1 and its mutants” (J Med Chem, 2002)
“And” between values parts separate entries of the source, which are not always exact repeats. Equal entries are not always repeated. Structures can show the parent of a compound that is named as a salt.

What was measured:
[1] = test system: Human immunodeficiency virus 1; test: Effective concentration required to achieve 50% inhibition of HIV-1 multiplication in MT-4-infected K103N strain; format: functional; details: read-out: ED50 (the source's name)
Outline: (§1)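 NNRTI-resistant HIV-1 strains infected MT-4 cells at 0.005 MOI. Cells were cultured with serial compound dilutions in RPMI 1640 with 10% heat-inactivated FCS and antibiotics for 6 days, alongside infected and uninfected no-compound controls. Viral expression was quantified indirectly by MTT assay. EC50 was interpolated from percent-inhibition versus concentration plots. Values are means of three separate experiments.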

[2] = test system: Human immunodeficiency virus 1; test: (§2) Effective concentration required to achieve 50% inhibition of HIV-1 multiplication in MT-4-infected Y181C strain; format: functional; details: read-out: ED50 (the source's name); outline: as §1
[3] = test system: Human immunodeficiency virus 1; test: Effective concentration required to achieve 50% inhibition of HIV-1 multiplication in MT-4-infected wild type cells; format: functional; details: read-out: ED50 (the source's name)
Outline: (§3)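 MT-4 cells infected with wild-type HIV-1 (IIIB, H9-propagated stock, or HxB2 clone) at MOI 0.005 and cultured 6 days in RPMI 1640 with 10% heat-inactivated FCS and compound dilutions. Infected and uninfected controls without compound run in parallel. Virus expression measured indirectly by MTT. EC50 interpolated from inhibition–concentration plots. Mean of three experiments.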

[4] = test system: Human immunodeficiency virus 1; test: as §2; format: functional; details: read-out: ED50 (the source's name); outline: as §1; remark: listed apart in the source
[5] = test system: Human immunodeficiency virus 1; test: Effective concentration required to achieve 50% inhibition of HIV-1 multiplication in MT-4-infected Y181C+K103N strain; format: functional; details: read-out: ED50 (the source's name); outline: as §1
[6] = test system: Human immunodeficiency virus 1; test: Inhibition of HIV-1 IIIB replication in MT-4-infected wild type cells.; format: functional; details: read-out: ED50 (the source's name); outline: as §3
MT4 = test: (§4) Cytotoxic dose required to reduce the viability of normal uninfected MT-4 cells by 50%; format: functional, Homo sapiens; details: read-out: CD50 (the source's name)
[7] = (§5) Selective index as the ratio of CD50 to that of ED50 against HIV-1 HxB2 strain.
Outline: (§6)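 Ratio of CD50 to ED50. Both values come from 6-day MT-4 MTT assays: uninfected cultures for cytotoxicity, and cultures infected at MOI 0.005 with the named wild-type strain for antiviral effect. Each value was interpolated from inhibition–concentration plots and is the mean of three experiments.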

[8] = Selective index as the ratio of CD50 to that of ED50 against HIV-1 IIIB strain.; outline: as §6
[9] = Selective index (CD50 compared to ED50 against HIV-1 IIIB strain).; format: functional; outline: as §6
[10] = as §5; format: functional; outline: as §6
[11] = as §4; format: cell-based, MT4; details: human, read-out: CD50 (the source's name)

Structure (SMILES): C=C(C)COCn1c(Cc2ccccc2)c(C(C)C)c(=O)[nH]c1=O
- EC50 [1]: > 100000 nM
- EC50 [2]: > 100000 nM
- EC50 [3]: 50 nM
- EC50 [4]: > 100000 nM
- EC50 [5]: > 100000 nM
- EC50 [6]: 280 nM
- CC50 (MT4): 40000 nM and > 100000 nM
- SI [7]: > 2000
- SI [8]: 142

Structure (SMILES): C#CCOCn1c(Cc2cc(C)cc(C)c2)c(CC)c(=O)[nH]c1=O
- EC50 [4]: > 100000 nM
- EC50 [5]: 3000 nM
- EC50 [6]: 3 nM
- CC50 (MT4; Homo sapiens, MT4): > 100000 nM
- SI [9]: > 33300

Structure (SMILES): Cc1ccnc2c1NC(=O)c1cccnc1N2C1CC1 [NEVIRAPINE]
- EC50 [1]: 4300 nM
- EC50 [2]: 22000 nM
- EC50 [3]: 570 nM
- EC50 [4]: > 100000 nM
- EC50 [5]: > 100000 nM
- EC50 [6]: 380 nM
- CC50 (MT4; Homo sapiens, MT4): > 100000 nM
- SI [10]: > 175
- SI [9]: > 263

Structure (SMILES): C=C(C)COCn1c(Cc2cc(C)cc(C)c2)c(CC)c(=O)[nH]c1=O
- EC50 [1]: 2200 nM
- EC50 [2]: 4000 nM
- EC50 [3]: 8 nM
- EC50 [4]: 360 nM
- EC50 [5]: 28000 nM
- EC50 [6]: 2.5 nM
- CC50 (MT4; Homo sapiens, MT4): > 100000 nM
- SI [10]: > 12500
- SI [9]: > 40000

Structure (SMILES): CCc1c(Cc2cccc3ccccc23)n(COCC=C(C)C)c(=O)[nH]c1=O
- EC50 [6]: 300 nM
- CC50 (MT4; Homo sapiens, MT4): > 100000 nM
- SI [9]: > 333

Structure (SMILES): C=CCOCn1c(Cc2cc(C)cc(C)c2)c(CC)c(=O)[nH]c1=O
- EC50 [1]: 20 nM
- EC50 [2]: 70 nM
- EC50 [3]: 0.02 nM
- EC50 [4]: 320 nM
- EC50 [5]: 10000 nM
- EC50 [6]: 4 nM
- CC50 (MT4; Homo sapiens, MT4): 100000 nM
- CC50 (MT4): > 100000 nM
- SI [10]: > 5e+06
- SI [9]: 25000

Structure (SMILES): C=C(C)COCn1c(Cc2cc(C)cc(C)c2)c(C(C)C)c(=O)[nH]c1=O
- EC50 [4]: 15000 nM
- EC50 [5]: 26000 nM
- EC50 [6]: 0.15 nM
- CC50 (MT4; Homo sapiens, MT4): > 100000 nM
- SI [9]: > 667000

Structure (SMILES): C=CCOCn1c(Cc2cccc3ccccc23)c(CC)c(=O)[nH]c1=O
- EC50 [6]: 1000 nM
- CC50 (MT4; Homo sapiens, MT4): 32000 nM
- SI [9]: 32

Structure (SMILES): CC(C)=CCOCn1c(Cc2ccccc2)c(C(C)C)c(=O)[nH]c1=O
- EC50 [1]: 3800 nM
- EC50 [2]: > 100000 nM
- EC50 [3]: 30 nM
- EC50 [4]: > 100000 nM
- EC50 [5]: > 100000 nM
- EC50 [6]: 30 nM
- CC50 (MT4; Homo sapiens, MT4): 34000 nM
- CC50 [11]: 32000 nM
- SI [10]: 1120
- SI [9]: 1070

Structure (SMILES): O=C1Nc2ccc(Cl)cc2[C@@](C#CC2CC2)(C(F)(F)F)O1 [EFAVIRENZ]
- EC50 [1]: 350 nM
- EC50 [2]: 40 nM
- EC50 [3]: 40 nM
- EC50 [5]: 2700 nM
- EC50 [6]: 10 nM
- CC50 (MT4; Homo sapiens, MT4): > 100000 nM

Structure (SMILES): C=CCOCn1c(Cc2ccccc2)c(C(C)C)c(=O)[nH]c1=O
- EC50 [1]: 900 nM
- EC50 [2]: 3300 nM
- EC50 [3]: 3 nM
- EC50 [4]: 100000 nM
- EC50 [5]: > 100000 nM
- EC50 [6]: 4 nM
- CC50 (MT4; Homo sapiens, MT4): > 100000 nM
- SI [10]: > 33300
- SI [9]: > 25000

Structure (SMILES): CC(C)Nc1cccnc1N1CCN(C(=O)c2cc3cc(NS(C)(=O)=O)ccc3[nH]2)CC1 [DELAVIRDINE MESYLATE]
- EC50 [1]: 3000 nM
- EC50 [2]: 4500 nM
- EC50 [3]: 190 nM
- EC50 [4]: > 100000 nM
- EC50 [5]: > 100000 nM
- EC50 [6]: 60 nM
- CC50 (MT4; Homo sapiens, MT4): 42000 nM
- CC50 (MT4): > 42000 nM
- SI [10]: > 221
- SI [9]: 700

Structure (SMILES): CCc1c(Cc2cc(C)cc(C)c2)n(COCC=C(C)C)c(=O)[nH]c1=O
- EC50 [1]: 90 nM
- EC50 [2]: 450 nM
- EC50 [3]: 0.02 nM
- EC50 [4]: 340 nM
- EC50 [5]: > 100000 nM
- EC50 [6]: 0.3 nM
- CC50 (MT4; Homo sapiens, MT4): 36000 nM
- CC50 (MT4): 61000 nM
- SI [10]: 3.03e+06
- SI [9]: 120000

Structure (SMILES): C=CCOCn1c(Cc2cc(C)cc(C)c2)c(C(C)C)c(=O)[nH]c1=O
- EC50 [4]: > 100000 nM
- EC50 [5]: > 100000 nM
- EC50 [6]: 0.2 nM
- CC50 (MT4; Homo sapiens, MT4): 30000 nM
- SI [9]: 150000

Structure (SMILES): CC(C)=CCOCn1c(Cc2cc(C)cc(C)c2)c(C(C)C)c(=O)[nH]c1=O
- EC50 [4]: 19000 nM
- EC50 [5]: 28000 nM
- EC50 [6]: 0.2 nM
- CC50 (MT4; Homo sapiens, MT4): > 100000 nM
- SI [9]: > 500000

Structure (SMILES): C=C(C)COCn1c(Cc2cccc3ccccc23)c(CC)c(=O)[nH]c1=O
- EC50 [6]: 1000 nM
- CC50 (MT4; Homo sapiens, MT4): 35000 nM
- SI [9]: 35

Structure (SMILES): C#CCOCn1c(Cc2ccccc2)c(C(C)C)c(=O)[nH]c1=O
- EC50 [4]: > 100000 nM
- EC50 [5]: > 100000 nM
- EC50 [6]: 7 nM
- CC50 (MT4; Homo sapiens, MT4): > 100000 nM
- SI [9]: > 14300
